Results reported in paper PMC4038343 (Biochemistry, 2014).
Entries after “also recorded” stand apart in the source; their conditions may differ. Square brackets hold non-standard residues; d marks the D form. Ends that are not written are not given here.

B1: V domain of the receptor for advanced glycation end products (RAGE) (domain or fragment)
chain: QNITARIGEPLVLKCKGAPKKPPQRLEWKLNTGRTEAWKVLSPQGGGPWDSVARVLPNGSLFLPAVGIQDEGIFRCQAMNRNGKETKSNYRVRVYQIPGKPE

Tests used:
V domain of RAGE [1] = molecular target: T1, V domain of RAGE (Homo sapiens, UniProt Q15109); test: NMR solution structure of MG-H1–V domain complex; assay type: binding
Summary of the method: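 Samples of 500 μM [U-13C,15N] V domain, free and with 1 mM unlabeled hydroimidazolone ligand, in pH 6.5 phosphate, 100 mM NaCl, 0.02% NaN3, 90% H2O/10% D2O. 3D 15N- and 13C-edited and 15N-edited/13C-filtered NOESY-HSQC. CYANA calculation: 986 intramolecular and five intermolecular distance restraints (intermolecular upper limits 6 Å), 150 TALOS torsion pairs, 38 H-bond restraints, one disulfide. 20 best structures kept.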

RAGE = settings: cited from earlier work
V domain of RAGE [2] = molecular target: T1, V domain of RAGE; test: Fluorescence titration, native tryptophan fluorescence of wild-type V domain; assay type: binding; settings: pH 6.5, 25 °C
Summary of the method: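 Wild-type RAGE V domain: expressed in E. coli BL21(DE3) Codon+, purified on Ni-NTA, His tag removed by thrombin. 100 nM protein in 10 mM phosphate pH 6.5 with 100 mM NaCl, at 25 °C in a stirred cuvette. Test compound titrated from 5 nM to 10 μM in 11 steps. Tryptophan emission excited at 295 nm, reference titrations subtracted, dilution-corrected. Kd from single-site binding isotherm fit.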

V domain of RAGE [3] = molecular target: T1, V domain of RAGE; test: ELISA-based competition with MGO-BSA for the V domain; assay type: binding; settings: 1 μM V domain
V domain of RAGE [4] = molecular target: T1, V domain of RAGE; test: Binding of arginine to the V domain; settings: method not stated
[5] = system: JNK phosphorylation (p-JNK) in A549 cells, effector of RAGE signaling; test: JNK phosphorylation in A549 cells, Western blot; assay type: cell-based, human; settings: 200 nM (12 μg/mL) MGO-BSA, 7 min, vs unmodified BSA
[6] = molecular target: methylglyoxal-modified bovine serum albumin (bovine, UniProt P02769 25-607, methylglyoxal-modified, contains hydroimidazolones; sites and number not stated); test: ELISA
[7] = molecular target: B1; test: other fluorescence titration

methylglyoxal-modified bovine serum albumin, sequence (P02769 25-607): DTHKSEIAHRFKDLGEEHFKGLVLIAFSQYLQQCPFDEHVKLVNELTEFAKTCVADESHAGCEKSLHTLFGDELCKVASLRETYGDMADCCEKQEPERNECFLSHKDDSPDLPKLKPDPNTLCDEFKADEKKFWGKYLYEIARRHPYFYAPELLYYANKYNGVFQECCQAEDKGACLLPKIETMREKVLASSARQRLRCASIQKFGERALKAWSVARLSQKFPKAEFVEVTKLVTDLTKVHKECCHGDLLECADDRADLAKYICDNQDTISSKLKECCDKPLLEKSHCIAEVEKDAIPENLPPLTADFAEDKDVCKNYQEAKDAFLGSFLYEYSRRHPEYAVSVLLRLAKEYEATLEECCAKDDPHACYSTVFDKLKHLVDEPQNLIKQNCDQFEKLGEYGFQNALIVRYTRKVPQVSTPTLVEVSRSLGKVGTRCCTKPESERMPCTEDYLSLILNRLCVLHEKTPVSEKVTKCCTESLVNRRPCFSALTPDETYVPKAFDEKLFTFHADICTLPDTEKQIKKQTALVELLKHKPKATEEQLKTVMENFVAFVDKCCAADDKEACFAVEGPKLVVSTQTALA

CC1N=C(NCCCC(N)C(=O)O)NC1=O [(R)-epimer of MG-H1]
stereospecific fit into the MG-H1–V domain binding site (V domain of RAGE [1]; NMR solution structure, ligand racemic mixture of (R)- and (S)-epimers): Only the (R)-epimer of MG-H1 can be fit into the MG-H1–V domain binding site

CC(NCCCC[C@H](N)C(=O)O)C(=O)O (stereo partly drawn) [CEL, N^ε-carboxyethyl-lysine]
binding to RAGE of free AGE adducts of lysine (RAGE): do not bind to RAGE

N[C@@H](CCCCNCC(=O)O)C(=O)O [CML, N^ε-carboxymethyl-lysine]
binding to RAGE of free AGE adducts of lysine (RAGE): do not bind to RAGE

N[C@@H](CCCNC1=NC(=O)CN1)C(=O)O [G-H1, N^δ-(5-hydro-4-imidazolon-2-yl)ornithine]
affinity for the V domain (in words) (V domain of RAGE [2]): comparable to that of the MG-Hs

CC1NC(NCCC[C@H](N)C(=O)O)=NC1=O (stereo partly drawn) [MG-H1, N^δ-(5-hydro-5-methyl-4-imidazolon-2-yl)ornithine]
size of MG-H1 binding site (V domain of RAGE [1]; NMR solution structure of MG-H1–V domain complex): 80 Å^2 | blocking of MGO-BSA binding to the V domain (V domain of RAGE [3]): can successfully block binding of MGO-BSA to the V domain

CC1C(=O)N=C(N)N1CCCC(N)C(=O)O (stereo not drawn) [MG-H2, 5-(2-amino-5-hydro-5-methyl-4-imidazolon-1-yl)norvaline]
blocking of MGO-BSA binding to the V domain (V domain of RAGE [3]): can successfully block binding of MGO-BSA to the V domain

CC1N=C(N)N(CCCC(N)C(=O)O)C1=O (stereo not drawn) [MG-H3, 5-(2-amino-4-hydro-4-methyl-5-imidazolon-1-yl)norvaline]
blocking of MGO-BSA binding to the V domain (V domain of RAGE [3]): can successfully block binding of MGO-BSA to the V domain

N=C(N)NCCC[C@H](N)C(=O)O [arginine]
binding to the V domain (V domain of RAGE [4]): did not detect any binding

MGO-BSA: methylglyoxal-modified bovine serum albumin, prepared according to the method of Ahmed et al.
JNK phosphorylation [5]: increase in the level of phosphorylation of JNK; also recorded: increases JNK phosphorylation (p-JNK) relative to that with BSA alone

B1
binding result [6]: binds

ALT[MG‑H1]EYTG [ALT(MG-H1)EYTG, synthetic MG-H1-containing peptide]
Kd [7]: 44 ± 6 nM
